According to ChEMBL document CHEMBL3351244, “Structure based design of novel 6,5 heterobicyclic mitogen-activated protein kinase kinase (MEK) inhibitors leading to the discovery of imidazo[1,5-a] pyrazine G-479” (Bioorg Med Chem Lett, 2014):
In brackets after ≈: the same amount, converted by molar mass.

Experiments:
[1] = Antiproliferative activity against human HCT116 cells assessed as inhibition of cell proliferation after 72 hrs; format: functional, cell-based; conditions: HCT-116, 72 h
Method in brief: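 Cell proliferation measured after 72 h exposure in HCT116 and A375 cells; IC₅₀ reported.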

[2] = Hepatic clearance in human liver microsomes; format: ADME
Method in brief: (§1)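 Compounds incubated with liver microsomes from human, rat, mouse, dog and cynomolgus monkey to assess comparative metabolic stability; clearance expressed in mL/min/kg, with stable/moderate/labile designations assigned by set ranges.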

[3] = Hepatic clearance in rat liver microsomes; format: ADME; method in brief: as §1
[4] = Hepatic clearance in mouse liver microsomes; format: ADME; method in brief: as §1
[5] = Total clearance in rat at 1 mg/kg, iv or 5 mg/kg, po; format: ADME, organism-based; conditions: in vivo
Rattus norvegicus [6] = assay: Dose normalized AUC in rat at 5 mg/kg, po; format: ADME, organism-based; set-up: dose 5 mg/kg, route oral; conditions: in vivo
[7] = Oral bioavailability in rat at 5 mg/kg; format: ADME, organism-based; conditions: in vivo
[8] = biological target: Voltage-gated inwardly rectifying potassium channel KCNH2 (Homo sapiens, UniProt Q12809); assay: Inhibition of human ERG by patch clamp assay
[9] = Thermodynamic solubility of the compound at pH 6.5; format: physicochemical; conditions: buffer, read-out: Therm_solubility
Rattus norvegicus [10] = assay: Free clearance in rat at 1 mg/kg, iv or 5 mg/kg, po; format: ADME, organism-based; conditions: in vivo
MDCK [11] = assay: (§2) Permeability from apical to basolateral side in MDCK cells; format: ADME, cell-based, Canis lupus familiaris; conditions: dog
MDCK [12] = assay: (§3) Permeability from basolateral to apical side in MDCK cells; format: ADME, cell-based, Canis lupus familiaris; conditions: dog
MDCK [13] = assay: (§4) Efflux ratio in MDCK cells; format: ADME, cell-based, Canis lupus familiaris; conditions: dog
Method in brief: (§5)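 Efflux ratio derived as B–A permeability divided by A–B permeability across MDCK cell monolayers. Apparent permeabilities were measured in both directions and expressed in 10^-6 cm/s.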

[14] = Protein binding in human plasma; format: ADME, cell-free; conditions: read-out: PPB (converted)
[15] = Protein binding in rat plasma; format: ADME, cell-free; conditions: read-out: PPB (converted)
[16] = Protein binding in mouse plasma; format: ADME, cell-free; conditions: read-out: PPB (converted)
A-375 = assay: cells; conditions: Homo sapiens, A-375, 72 h
[17] = Lipophilicity, logD of the compound at pH 7.4; format: physicochemical; conditions: buffer
Cytochrome P450 2C9 = Cytochrome P450 2C9 (Homo sapiens, UniProt P11712); assay: Inhibition of CYP2C9 (unknown origin); format: ADME
Cytochrome P450 2C19 = Cytochrome P450 2C19 (Homo sapiens, UniProt P33261); assay: Inhibition of CYP2C19 (unknown origin); format: ADME
Cytochrome P450 3A4 [18] = biological target: T1, Cytochrome P450 3A4 (Homo sapiens, UniProt P08684); assay: Inhibition of CYP3A4 (unknown origin) using midazolam substrate; format: ADME
Cytochrome P450 3A4 [19] = biological target: T1, Cytochrome P450 3A4; assay: Inhibition of CYP3A4 (unknown origin) using testosterone substrate; format: ADME
Cytochrome P450 2D6 = Cytochrome P450 2D6 (Homo sapiens, UniProt P10635); assay: Inhibition of CYP2D6 (unknown origin); format: ADME
Cytochrome P450 1A2 = biological target: T2, Cytochrome P450 1A2 (Homo sapiens, UniProt P05177); assay: Inhibition of CYP1A2 (unknown origin); format: ADME
T2 sequence (P05177 whole entry): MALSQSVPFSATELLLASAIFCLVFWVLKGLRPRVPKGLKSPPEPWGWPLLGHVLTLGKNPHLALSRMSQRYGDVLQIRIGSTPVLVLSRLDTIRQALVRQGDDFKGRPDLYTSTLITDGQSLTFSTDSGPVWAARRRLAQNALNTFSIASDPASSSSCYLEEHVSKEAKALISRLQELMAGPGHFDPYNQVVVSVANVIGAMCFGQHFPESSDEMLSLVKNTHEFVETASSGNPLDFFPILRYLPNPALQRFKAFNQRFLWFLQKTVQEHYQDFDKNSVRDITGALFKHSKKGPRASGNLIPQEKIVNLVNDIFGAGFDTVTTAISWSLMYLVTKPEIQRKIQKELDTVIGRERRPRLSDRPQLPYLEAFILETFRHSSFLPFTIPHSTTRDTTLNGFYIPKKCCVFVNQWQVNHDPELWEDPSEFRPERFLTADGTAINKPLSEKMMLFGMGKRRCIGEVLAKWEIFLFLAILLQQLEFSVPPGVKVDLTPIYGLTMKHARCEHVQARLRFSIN

[20] = Hepatic clearance in dog liver microsomes; format: ADME, Canis lupus familiaris; method in brief: as §1
[21] = Hepatic clearance in cynomolgus monkey liver microsomes; format: ADME, Macaca fascicularis; method in brief: as §1
[22] = Half life in rat at 1 mg/kg, iv or 5 mg/kg, po; format: ADME, organism-based; conditions: in vivo
[23] = Volume of distribution at steady state in rat at 1 mg/kg, iv or 5 mg/kg, po; format: ADME, organism-based; conditions: in vivo, read-out: Vdss
[24] = AUC in rat at 1 mg/kg, iv or 5 mg/kg, po; format: ADME, organism-based; conditions: plasma
[25] = as §2; format: ADME, cell-based, Canis lupus familiaris; conditions: dog, read-out: permeability
[26] = as §3; format: ADME, cell-based, Canis lupus familiaris; conditions: dog, read-out: permeability
[27] = as §4; format: ADME, cell-based, Canis lupus familiaris; conditions: dog; method in brief: as §5
[28] = Dissociation constant, pKa of the compound by Sirius based assay; format: physicochemical
Plasma [29] = assay: Stability in rat plasma at 5 mg/kg, po; format: ADME, organism-based; set-up: dose 5 mg/kg, route oral; conditions: in vivo
Plasma [30] = assay: Drug metabolism rat plasma assessed as metabolite formation at 5 mg/kg, po; format: ADME, organism-based; set-up: dose 5 mg/kg, route oral; conditions: in vivo
[31] = biological target: Dual specificity mitogen-activated protein kinase kinase 1 (Homo sapiens, UniProt Q02750); assay: Inhibition of MEK1 (unknown origin) by HTRF assay
Dual specificity mitogen-activated protein kinase kinase 1, sequence (Q02750 whole entry): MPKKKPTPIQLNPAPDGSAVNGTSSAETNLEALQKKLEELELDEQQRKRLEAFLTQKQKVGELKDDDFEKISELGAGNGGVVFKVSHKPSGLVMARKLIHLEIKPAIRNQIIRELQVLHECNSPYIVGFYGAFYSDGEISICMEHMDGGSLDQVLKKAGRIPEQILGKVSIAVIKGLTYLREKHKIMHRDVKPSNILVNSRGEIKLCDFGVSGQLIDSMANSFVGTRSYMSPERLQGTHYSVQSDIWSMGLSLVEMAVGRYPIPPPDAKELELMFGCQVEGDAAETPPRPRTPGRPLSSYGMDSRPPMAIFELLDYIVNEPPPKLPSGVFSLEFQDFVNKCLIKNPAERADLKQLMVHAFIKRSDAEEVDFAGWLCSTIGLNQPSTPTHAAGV

Cytochrome P450 2D6, sequence (P10635 whole entry): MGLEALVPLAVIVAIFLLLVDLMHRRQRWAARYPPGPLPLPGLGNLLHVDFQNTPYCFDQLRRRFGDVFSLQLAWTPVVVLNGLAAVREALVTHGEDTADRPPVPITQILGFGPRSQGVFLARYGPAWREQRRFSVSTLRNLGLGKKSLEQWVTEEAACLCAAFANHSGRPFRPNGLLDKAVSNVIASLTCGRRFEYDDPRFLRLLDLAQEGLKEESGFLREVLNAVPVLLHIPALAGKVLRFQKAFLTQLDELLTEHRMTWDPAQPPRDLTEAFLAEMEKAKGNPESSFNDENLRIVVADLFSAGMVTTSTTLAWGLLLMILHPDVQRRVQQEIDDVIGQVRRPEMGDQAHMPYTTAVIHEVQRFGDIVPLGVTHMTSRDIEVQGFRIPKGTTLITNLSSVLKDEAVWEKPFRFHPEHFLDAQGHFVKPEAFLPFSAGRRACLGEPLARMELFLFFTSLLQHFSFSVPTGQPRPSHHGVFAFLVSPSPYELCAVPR
Voltage-gated inwardly rectifying potassium channel KCNH2, sequence (Q12809 whole entry): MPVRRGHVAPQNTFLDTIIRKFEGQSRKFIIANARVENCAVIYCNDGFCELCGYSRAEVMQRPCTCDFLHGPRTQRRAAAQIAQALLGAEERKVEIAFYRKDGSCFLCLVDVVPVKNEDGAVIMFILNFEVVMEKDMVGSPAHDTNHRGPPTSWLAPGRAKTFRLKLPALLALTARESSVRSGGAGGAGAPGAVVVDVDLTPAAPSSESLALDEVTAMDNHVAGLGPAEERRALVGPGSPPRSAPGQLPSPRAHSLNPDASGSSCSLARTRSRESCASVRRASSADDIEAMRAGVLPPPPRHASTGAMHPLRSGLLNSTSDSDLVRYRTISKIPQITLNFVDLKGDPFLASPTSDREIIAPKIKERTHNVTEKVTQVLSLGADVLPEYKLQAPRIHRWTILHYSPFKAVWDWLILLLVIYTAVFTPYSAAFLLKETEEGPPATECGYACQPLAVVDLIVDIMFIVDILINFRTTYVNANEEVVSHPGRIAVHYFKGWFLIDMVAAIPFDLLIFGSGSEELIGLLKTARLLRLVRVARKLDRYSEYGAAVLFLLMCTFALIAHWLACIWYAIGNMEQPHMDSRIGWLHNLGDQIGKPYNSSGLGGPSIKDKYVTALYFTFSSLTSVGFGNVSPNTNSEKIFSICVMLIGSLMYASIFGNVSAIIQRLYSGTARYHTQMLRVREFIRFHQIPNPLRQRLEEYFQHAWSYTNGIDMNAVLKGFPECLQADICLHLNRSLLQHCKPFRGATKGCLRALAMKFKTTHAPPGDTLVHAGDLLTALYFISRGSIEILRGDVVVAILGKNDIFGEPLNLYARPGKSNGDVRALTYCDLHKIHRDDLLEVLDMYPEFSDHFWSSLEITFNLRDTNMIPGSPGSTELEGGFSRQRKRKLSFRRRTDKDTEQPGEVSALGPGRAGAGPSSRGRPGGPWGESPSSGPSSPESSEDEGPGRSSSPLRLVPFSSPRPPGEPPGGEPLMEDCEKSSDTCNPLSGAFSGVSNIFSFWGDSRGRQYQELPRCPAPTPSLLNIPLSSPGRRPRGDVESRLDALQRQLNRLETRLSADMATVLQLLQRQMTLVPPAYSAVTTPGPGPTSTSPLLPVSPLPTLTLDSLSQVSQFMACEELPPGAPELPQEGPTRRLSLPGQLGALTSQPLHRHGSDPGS
T1 sequence (P08684 whole entry): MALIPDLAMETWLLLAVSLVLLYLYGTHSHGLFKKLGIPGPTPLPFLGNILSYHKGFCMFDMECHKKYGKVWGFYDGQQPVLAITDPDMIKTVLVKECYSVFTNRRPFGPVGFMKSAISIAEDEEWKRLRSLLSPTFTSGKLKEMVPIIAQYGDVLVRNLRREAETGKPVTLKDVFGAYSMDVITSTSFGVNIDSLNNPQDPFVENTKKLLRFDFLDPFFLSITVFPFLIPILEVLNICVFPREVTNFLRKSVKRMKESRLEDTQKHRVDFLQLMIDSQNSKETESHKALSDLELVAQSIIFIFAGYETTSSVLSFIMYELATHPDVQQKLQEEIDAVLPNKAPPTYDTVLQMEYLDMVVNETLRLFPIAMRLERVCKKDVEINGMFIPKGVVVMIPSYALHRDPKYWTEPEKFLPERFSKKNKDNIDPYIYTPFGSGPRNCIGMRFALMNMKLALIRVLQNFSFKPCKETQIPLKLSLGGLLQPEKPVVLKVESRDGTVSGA
Cytochrome P450 2C9, sequence (P11712 whole entry): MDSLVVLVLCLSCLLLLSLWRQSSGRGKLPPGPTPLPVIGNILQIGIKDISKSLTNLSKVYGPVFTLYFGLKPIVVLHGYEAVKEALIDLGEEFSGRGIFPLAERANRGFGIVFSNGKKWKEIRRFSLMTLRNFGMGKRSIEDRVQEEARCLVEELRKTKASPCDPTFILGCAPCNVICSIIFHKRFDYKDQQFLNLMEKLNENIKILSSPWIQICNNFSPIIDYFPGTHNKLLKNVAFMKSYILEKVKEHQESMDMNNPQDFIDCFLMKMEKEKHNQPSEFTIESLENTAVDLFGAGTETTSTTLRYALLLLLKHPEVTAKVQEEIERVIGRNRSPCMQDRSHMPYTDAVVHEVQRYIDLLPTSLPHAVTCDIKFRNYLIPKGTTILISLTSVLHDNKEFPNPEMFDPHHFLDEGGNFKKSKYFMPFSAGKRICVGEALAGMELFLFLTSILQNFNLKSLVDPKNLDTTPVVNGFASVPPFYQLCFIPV
Cytochrome P450 2C19, sequence (P33261 whole entry): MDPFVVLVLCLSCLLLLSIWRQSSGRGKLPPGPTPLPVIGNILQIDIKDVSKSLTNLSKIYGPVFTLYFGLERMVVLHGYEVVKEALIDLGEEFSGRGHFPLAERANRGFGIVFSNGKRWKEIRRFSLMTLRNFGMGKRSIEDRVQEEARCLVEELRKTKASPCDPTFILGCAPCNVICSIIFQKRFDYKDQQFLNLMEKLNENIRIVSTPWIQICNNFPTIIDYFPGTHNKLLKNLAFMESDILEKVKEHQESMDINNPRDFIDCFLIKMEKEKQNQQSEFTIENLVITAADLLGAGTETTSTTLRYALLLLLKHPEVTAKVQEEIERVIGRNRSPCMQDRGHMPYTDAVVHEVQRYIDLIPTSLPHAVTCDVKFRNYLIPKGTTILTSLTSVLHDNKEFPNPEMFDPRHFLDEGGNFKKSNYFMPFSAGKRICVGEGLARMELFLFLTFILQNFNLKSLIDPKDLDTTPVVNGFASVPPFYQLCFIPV

Row | SMILES | CLhep predicted [2] [mL/min/kg] | CLhep predicted [3] [mL/min/kg] | CLhep predicted [4] [mL/min/kg] | clearance [5] [mL/min/kg] | AUC/dose (Rattus norvegicus [6]) [µM·h] | bioavailability [7] [%] | solubility thermodynamic [9] [µg/mL] | CL free (Rattus norvegicus [10]) [mL/min/kg] | fraction unbound [14] | fraction unbound [15] | fraction unbound [16] | EC50 (A-375) [nM] | logD [17] | IC50 (Cytochrome P450 2C9) [nM] | IC50 (Cytochrome P450 2C19) [nM] | IC50 (Cytochrome P450 3A4 [18]) [nM] | IC50 (Cytochrome P450 3A4 [19]) [nM] | IC50 (Cytochrome P450 2D6) [nM] | EC50 [1] [nM] | IC50 [8] [nM] | also measured
1 | O=C(NOCCO)c1ccc2cnsc2c1Nc1ccc(I)cc1F | – | – | – | – | – | – | – | – | – | – | – | – | 3.1 | 1300 | 1800 | 9000 | 9000 | > 10000 | 44 | – | IC50 (Cytochrome P450 1A2): > 10000 nM
2 | O=C(NOCCO)c1ncc2cncn2c1Nc1ccc(I)cc1F | 11 | 41 | 54 | 48 | 1.48 | 38 | 150 (≈ 328 µM) | 600 | 0.09 | 0.08 | 0.11 | 8 | 2.1 | – | – | – | – | – | 120 | 3300 | pKa [28]: 2.03; Papp A→B [25]: 19.7 ×10⁻⁶ cm/s; Papp B→A [26]: 14 ×10⁻⁶ cm/s; efflux ratio [27]: 0.7
3 | O=C(NOCCO)c1ccc2cncn2c1Nc1ccc(I)cc1F [GDC-0623] | 14 | 38 | 64 | 13.2 | 20 | 100 | 41 (≈ 89.9 µM) | 1320 | 0.005 | 0.01 | 0.06 | 4 | 2.1 | > 10000 | > 10000 | > 10000 | > 10000 | > 10000 | 51 | 4400 | IC50 (Cytochrome P450 1A2): > 10000 nM; CLhep predicted [20]: 12 mL/min/kg; CLhep predicted [21]: 30 mL/min/kg; half-life [22]: 1.7 h; Vd [23]: 0.5 L/kg; pKa [28]: 4.3; Papp A→B [25]: 6.2 ×10⁻⁶ cm/s; Papp B→A [26]: 16.5 ×10⁻⁶ cm/s; efflux ratio [27]: 2.6; Stability (Plasma [29]): 82%; Drug metabolism (Plasma [30]): metabolite_detected
4 | O=C(NOCCO)c1oc2ccncc2c1Nc1ccc(I)cc1F | – | – | – | – | – | – | – | – | – | – | – | 25 | 3.1 | > 10000 | > 10000 | > 10000 | > 10000 | > 10000 | 120 | – | IC50 [31]: 12 nM; IC50 (Cytochrome P450 1A2): > 10000 nM

Now from value to compound, other results behind:

Row | CLhep predicted [2] [mL/min/kg] | CLhep predicted [3] [mL/min/kg] | CLhep predicted [4] [mL/min/kg] | clearance [5] [mL/min/kg] | AUC/dose (Rattus norvegicus [6]) [µM·h] | bioavailability [7] [%] | solubility thermodynamic [9] [µg/mL] | CL free (Rattus norvegicus [10]) [mL/min/kg] | fraction unbound [14] | fraction unbound [15] | fraction unbound [16] | EC50 (A-375) [nM] | logD [17] | IC50 (Cytochrome P450 2C9) [nM] | IC50 (Cytochrome P450 2C19) [nM] | IC50 (Cytochrome P450 3A4 [18]) [nM] | IC50 (Cytochrome P450 3A4 [19]) [nM] | IC50 (Cytochrome P450 2D6) [nM] | SMILES | EC50 [1] [nM] | IC50 [8] [nM] | also measured
5 | 8 | 19 | 29 | 12 | 9.2 | 65 | 12 (≈ 24.7 µM) | 92 | 0.14 | 0.13 | 0.13 | 7 | – | – | – | – | – | – | C[C@H](CO)CONC(=O)c1ncc2cncn2c1Nc1ccc(I)cc1F | 107 | 14000 | permeability (MDCK [11]): 7.9 ×10⁻⁶ cm/s; permeability (MDCK [12]): 8.7 ×10⁻⁶ cm/s; Ratio (MDCK [13]): 1.3
6 | 15 | 40 | 75 | 14 | 37 | 37 | 110 (≈ 241 µM) | 636 | 0.015 | 0.022 | 0.049 | 2 | 2.1 | 7300 | 16000 | > 10000 | > 10000 | > 10000 | O=C(NOCCO)c1ccn2cncc2c1Nc1ccc(I)cc1F | 35 | 2100 | IC50 (Cytochrome P450 1A2): > 10000 nM; CLhep predicted [20]: 23 mL/min/kg; CLhep predicted [21]: 38 mL/min/kg; half-life [22]: 0.9 h; Vd [23]: 0.46 L/kg; AUC [24]: 6 µM·h; Papp A→B [25]: 20.4 ×10⁻⁶ cm/s; Papp B→A [26]: 14 ×10⁻⁶ cm/s; efflux ratio [27]: 0.7
7 | 10 | 44 | 56 | 44 | 0.61 | 15 | 48 (≈ 102 µM) | 800 | 0.1 | 0.055 | 0.09 | 5 | – | – | – | – | – | – | C[C@H](O)CONC(=O)c1ncc2cncn2c1Nc1ccc(I)cc1F | 52 | – | –
8 | – | – | – | 3.3 | 41 | – | – | 55 | – | 0.03 | – | – | – | 1200 | – | – | – | – | O=C(NOCCO)c1cc(F)c2cncn2c1Nc1ccc(I)cc1F | 140 | – | half-life [22]: 3.6 h
